ChEMBL document CHEMBL4196154, “Structure-Guided Design and Development of Potent and Selective Dual Bromodomain 4 (BRD4)/Polo-like Kinase 1 (PLK1) Inhibitors” (J Med Chem, 2018)
Calls of active or inactive are those of the source. The calls are words filed in the database; no cut-off is given here.

What was measured:
[1] = tested on: MOLM-13; assay: Induction of cell cycle arrest in human MOLM13 assessed as accumulation at G1/G2 phase at 1 uM incubated for 24 hrs by propidium iodide staining based flow cytometry; format: functional
How it was run: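 MOLM13 cells exposed to 1 μM compound for 24 h, then harvested, stained with propidium iodide and PI fluorescence measured on a flow cytometer for cell-cycle distribution.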

[2] = biological target: T1, Serine/threonine-protein kinase PLK1 (Homo sapiens, UniProt P53350); assay: Inhibition of human recombinant PLK1 by Z-Lyte assay
[3] = biological target: T2, Bromodomain-containing protein 4 (Homo sapiens, UniProt O60885); assay: Inhibition of BRD4-BD1 (unknown origin) incubated for 1 hr by AlphaScreen biotin-JQ1 competition assay
[4] = biological target: Bromodomain testis-specific protein (Homo sapiens, UniProt Q58F21); assay: Inhibition of BRDT-BD1 (unknown origin) incubated for 1 hr by AlphaScreen biotin-JQ1 competition assay
How it was run: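 BD protein at 40 nM, Ni-coated acceptor and streptavidin donor beads each 25 μg/mL. Buffer 50 mM HEPES, 150 mM NaCl, 0.1% BSA, 0.01% Tween20, pH 7.5. Compounds delivered in DMSO. Run under low light, read after 1 h at room temperature.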

[5] = biological target: T2, Bromodomain-containing protein 4; assay: Inhibition of human BRD4-BD1 expressed in bacterial expression system assessed as remaining activity at 1 uM
How it was run: (§1)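 Single-concentration binding panel at 1 uM: BROMOscan (32 bromodomains) and KINOMEscan (468 kinases) competition-binding platforms. Reported as % of DMSO control.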

[6] = biological target: Serine/threonine-protein kinase PLK3 (Homo sapiens) (UniProt Q9H4B4); assay: Inhibition of human PLK3 expressed in mammalian expression system assessed as remaining enzyme activity at 1 uM; how it was run: as §1
[7] = biological target: T1, Serine/threonine-protein kinase PLK1; assay: Inhibition of human PLK1 expressed in mammalian expression system assessed as remaining enzyme activity at 1 uM; how it was run: as §1
[8] = biological target: Serine/threonine-protein kinase PLK2 (Homo sapiens) (UniProt Q9NYY3); assay: Inhibition of human PLK2 expressed in mammalian expression system assessed as remaining enzyme activity at 1 uM; how it was run: as §1
[9] = organism: Homo sapiens; assay: Selectivity index, ratio of IC50 for inhibition of BRD4-BD1 (unknown origin) to IC50 for human recombinant PLK1

T1 sequence (P53350 whole entry): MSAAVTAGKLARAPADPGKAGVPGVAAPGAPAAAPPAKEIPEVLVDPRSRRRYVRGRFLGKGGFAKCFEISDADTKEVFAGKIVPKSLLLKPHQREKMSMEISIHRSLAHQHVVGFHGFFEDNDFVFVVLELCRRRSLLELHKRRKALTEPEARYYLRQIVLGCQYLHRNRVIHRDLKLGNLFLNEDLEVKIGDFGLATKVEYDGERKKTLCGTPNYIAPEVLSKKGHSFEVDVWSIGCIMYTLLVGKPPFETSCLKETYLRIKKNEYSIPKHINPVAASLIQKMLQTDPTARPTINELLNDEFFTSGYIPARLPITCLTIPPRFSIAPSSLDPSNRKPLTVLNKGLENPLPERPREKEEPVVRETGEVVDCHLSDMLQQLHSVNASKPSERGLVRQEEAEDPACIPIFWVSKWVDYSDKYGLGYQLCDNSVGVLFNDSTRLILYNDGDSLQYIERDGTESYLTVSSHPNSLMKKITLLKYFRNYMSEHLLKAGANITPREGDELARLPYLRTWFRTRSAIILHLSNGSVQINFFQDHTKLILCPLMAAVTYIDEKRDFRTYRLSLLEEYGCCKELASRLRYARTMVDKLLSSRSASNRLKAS
Chain of Serine/threonine-protein kinase PLK2 (Homo sapiens) (Q9NYY3 whole entry, looked up): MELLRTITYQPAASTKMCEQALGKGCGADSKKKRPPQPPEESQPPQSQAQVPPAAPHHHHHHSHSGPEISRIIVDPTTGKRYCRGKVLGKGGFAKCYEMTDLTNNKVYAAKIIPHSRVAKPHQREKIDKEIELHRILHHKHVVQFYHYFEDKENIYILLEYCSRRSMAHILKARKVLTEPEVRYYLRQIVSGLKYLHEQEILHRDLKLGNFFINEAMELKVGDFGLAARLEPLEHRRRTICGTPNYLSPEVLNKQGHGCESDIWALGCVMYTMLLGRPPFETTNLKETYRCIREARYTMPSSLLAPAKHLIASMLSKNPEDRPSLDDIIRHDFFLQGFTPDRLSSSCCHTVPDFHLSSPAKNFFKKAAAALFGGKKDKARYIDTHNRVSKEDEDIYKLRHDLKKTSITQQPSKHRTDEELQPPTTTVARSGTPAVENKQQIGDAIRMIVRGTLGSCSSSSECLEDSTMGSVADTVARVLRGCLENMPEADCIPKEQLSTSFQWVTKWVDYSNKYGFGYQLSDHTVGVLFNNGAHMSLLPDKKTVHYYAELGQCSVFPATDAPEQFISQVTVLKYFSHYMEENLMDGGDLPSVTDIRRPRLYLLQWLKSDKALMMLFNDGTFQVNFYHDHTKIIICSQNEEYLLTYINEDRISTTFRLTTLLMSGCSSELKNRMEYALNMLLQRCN
Chain of Serine/threonine-protein kinase PLK3 (Homo sapiens) (Q9H4B4 whole entry, looked up): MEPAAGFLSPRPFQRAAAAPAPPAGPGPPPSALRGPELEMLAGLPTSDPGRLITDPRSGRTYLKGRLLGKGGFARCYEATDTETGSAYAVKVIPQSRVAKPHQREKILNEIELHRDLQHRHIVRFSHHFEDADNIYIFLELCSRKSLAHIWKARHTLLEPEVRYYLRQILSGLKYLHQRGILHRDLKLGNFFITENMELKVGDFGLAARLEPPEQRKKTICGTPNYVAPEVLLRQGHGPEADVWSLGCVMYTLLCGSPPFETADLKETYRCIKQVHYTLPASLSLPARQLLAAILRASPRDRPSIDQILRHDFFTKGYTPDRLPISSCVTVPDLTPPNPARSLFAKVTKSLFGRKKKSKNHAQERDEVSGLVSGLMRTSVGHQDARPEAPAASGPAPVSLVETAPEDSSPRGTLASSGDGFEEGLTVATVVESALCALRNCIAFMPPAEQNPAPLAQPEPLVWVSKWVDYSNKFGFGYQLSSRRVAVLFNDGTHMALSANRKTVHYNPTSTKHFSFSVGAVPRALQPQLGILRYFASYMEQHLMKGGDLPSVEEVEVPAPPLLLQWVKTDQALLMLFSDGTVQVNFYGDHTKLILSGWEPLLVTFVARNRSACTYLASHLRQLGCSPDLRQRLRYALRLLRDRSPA

| SMILES | IC50 [2] [nM] | IC50 [3] [nM] | IC50 [4] [nM] | further results |
| --- | --- | --- | --- | --- |
| C[C@@H]1C(=O)N(C)c2cnc(Nc3ccc(C(=O)NC4CCN(C)CC4)cc3OC3CCCC3)nc2N1C1CCCC1 | 40 | 28 | 102 | Activity [1]: Active |
| COC(=O)c1ccc(Nc2ncc3c(n2)N(C2CCCC2)[C@H](C)C(=O)N3C)c(OC2CCCC2)c1 | 457 | 253 | 933 | – |
| C[C@H]1C(=O)N(C)c2cnc(Nc3ccc(C(=O)NC4CCN(C)CC4)cc3OC3CCCC3)nc2N1C1CCCC1 | 127 | 59 | 245 | – |
| COc1cc(C(=O)NC2CCN(C)CC2)ccc1Nc1ncc2c(n1)N(C(C)C)[C@H](CC(C)C)C(=O)N2C | 218 | 41900 | – | – |
| COc1cc(C(=O)NC2CCCCC2)ccc1Nc1ncc2c(n1)N(C1CCCC1)[C@H](C)C(=O)N2C | 160 | 107 | 378 | – |
| COc1cc(C(=O)N2CCCCC2)ccc1Nc1ncc2c(n1)N(C1CCCC1)[C@H](C)C(=O)N2C | 95 | 94 | 369 | – |
| COc1cc(C(=O)NCCc2ccccc2)ccc1Nc1ncc2c(n1)N(C1CCCC1)[C@H](C)C(=O)N2C | 27 | 183 | 558 | – |
| CC[C@@H]1C(=O)N(C)c2cnc(Nc3ccc(C(=O)NC4CCN(C)CC4)cc3OC)nc2N1C(C)C | 4 | 186 | – | – |
| COc1cc(C(=O)NC2CCN(C)CC2)ccc1Nc1ncc2c(n1)N(C1CCCC1)[C@H](C)C(=O)N2C | 1.1 | 84 | 342 | Activity [5]: 12%; Activity [6]: 0.3 to 0.5%; Activity [7]: 0.3 to 0.5%; Activity [8]: 0.3 to 0.5% |
| COc1cc(C(=O)NC2CCN(C)CC2)ccc1Nc1ncc2c(n1)N(C1CCOCC1)[C@H](CC(C)C)C(=O)N2C | 322 | > 50000 | > 50000 | – |
| CCC[C@@H]1C(=O)N(C)c2cnc(Nc3ccc(C(=O)NC4CCN(C)CC4)cc3OC)nc2N1C1CCCC1 | 9.9 | 2580 | 8470 | Ratio IC50 [9]: > 250 |
| CN1CCC(NC(=O)c2ccc(Nc3ncc4c(n3)N(C3CCCC3)CC(=O)N4C)c(OC3CCCC3)c2)CC1 | – | 690 | 3540 | – |
| COc1cc(C(=O)NC2CCN(C)CC2)ccc1Nc1ncc2c(n1)N(C1CCCC1)[C@@H](C)C(=O)N2C | 8.7 | 107 | 229 | – |
| CC[C@@H]1C(=O)Nc2cnc(Nc3ccc(C(=O)NC4CCN(C)CC4)cc3OC)nc2N1C1CCCCC1 | 37.2 | > 10000 | – | Ratio IC50 [9]: > 250 |
| COc1cc(C(=O)NCCN(C)C)ccc1Nc1ncc2c(n1)N(C1CCCC1)[C@H](C)C(=O)N2C | 21 | 104 | 392 | – |
| COc1cc(C(=O)NC2CCN(C)CC2)ccc1Nc1ncc2c(n1)N(C1CCCC1)CC(=O)N2C | 54.1 | 6630 | 26000 | – |
| CC[C@@H]1C(=O)N(C)c2cnc(Nc3ccc(C(=O)NC4CCN(C)CC4)cc3OC)nc2N1C1CCCCC1 | 4 | 650 | – | – |
| COc1cc(C(=O)NC2CCN(C)CC2)ccc1Nc1ncc2c(n1)N(C1CCCCC1)[C@H](C)C(=O)N2C | 8.6 | 310 | 750 | – |
| CC[C@@H]1C(=O)Nc2cnc(Nc3ccc(C(=O)NC4CCN(C)CC4)cc3OC)nc2N1C(C)C | 2620 | > 10000 | – | Ratio IC50 [9]: > 250 |
| COc1cc(C(=O)NC2CCN(C)CC2)ccc1Nc1ncc2c(n1)N(C(C)C)[C@H](C)C(=O)N2C | 25.2 | 421 | 978 | – |
| CCC[C@@H]1C(=O)N(C)c2cnc(Nc3ccc(C(=O)NC4CCN(C)CC4)cc3OC3CCCC3)nc2N1C1CCCC1 | 47 | 596 | 1950 | – |
| COc1cc(C(=O)NC2CCNCC2)ccc1Nc1ncc2c(n1)N(C1CCCC1)[C@H](C)C(=O)N2C | 9 | 109 | 560 | – |
